According to PMC6743453 (Molecular Biology of the Cell, 2019):
“Also recorded” adds a separate entry of the source.

Experiments:
[1] = tested on: endogenous OCRL (mouse brain extracts); experiment: GST-F&H peptide pull down of endogenous OCRL from mouse brain extracts; assay type: binding; settings: GST fusions of 13 amino acid F&H motif peptides, Ses2 and APPL1 as positive controls
[2] = tested on: human OCRL ASHRhoGAP domain; experiment: Peptide array overlay with GST-hOCRL-ASHRhoGAP; assay type: binding; settings: summary statement, test not specified at the place
[3] = tested on: F&H surface of Dd5P4 (GFP-Dd5P4 WT vs W620A); experiment: GFP immunoprecipitation and mass spectrometry of GFP-Dd5P4 interactors; assay type: binding, Dictyostelium discoideum; settings: triplicate GFP immunoprecipitates; Dd5P4- cells expressing GFP-Dd5P4 WT vs W620A; label-free quantitation
In short: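 Cells were grown to 80% confluency in HL5 (glucose, vitamins, trace elements), with fusion strains under 5 µg/ml G418. Lysis buffer: 20 mM Tris pH 8, 10% glycerol, 100 mM NaCl, 1 mM EDTA, 1 mM DTT. Untransfected WT cells served as negative control. Beads were digested overnight with trypsin at 37°C, then StageTip-desalted. C18 nanoLC used a 95-min 5–30% acetonitrile gradient into a Q Exactive, with data-dependent top-10 MS/MS.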

[4] = tested on: endogenous OCRL (Cos7 cells); experiment: Frabin-GFP anti-GFP co-immunoprecipitation with endogenous OCRL in Cos7 cells; assay type: binding; settings: full length Frabin-GFP, GFP-trap beads, Western blot
In short: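 Frabin-GFP expressed in Cos7 cells by nucleofection, then pulled down on GFP-trap beads and washed extensively. Western blot detected Frabin-GFP with anti-GFP antibody and endogenous OCRL with mouse anti-human OCRL antibody.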

## AFHQRHETFRNAI* [Frabin]
[1]
  enrichment of endogenous OCRL by GST-F&H peptide: specifically enriched endogenous OCRL
[2]
  strength of Frabin F&H peptide interaction with OCRL: strong

## DDB_G0284853: mycBP2/Highwire-like protein of D. discoideum
[3]
  enrichment in GFP-Dd5P4 immunoprecipitates: specifically enriched in precipitates from GFP-Dd5P4-expressing cells versus negative control precipitates, but not in precipitates from GFP-Dd5P4^W620A-expressing cells

B1: Frabin-GFP: full length Frabin-GFP expressed in Cos7 cells (protein)
chain: MEEIKPASASCVSKEKPSKVSDLISRFEGGSSLSNYSDLKKESAVNLNAPRTPGRHGLTTTPQQKLLSQHLPQRQGNDTDKTQGAQTCVANGVMAAQNQMECEEEKAATLSSDTSIQASEPLLDTHIVNGERDETATAPASPTTDSCDGNASDSSYRTPGIGPVLPLEERGAETETKVQERENGESPLELEQLDQHHEMKETNEQKLHKIANELLLTERAYVNRLDLLDQVFYCKLLEEANRGSFPAEMVNKIFSNISSINAFHSKFLLPELEKRMQEWETTPRIGDILQKLAPFLKMYGEYVKGFDNAMELVKNMTERIPQFKSVVEEIQKQKICGSLTLQHHMLEPVQRIPRYEMLLKDYLRKLPPDSLDWNDAKKSLEIISTAASHSNSAIRKMENLKKLLEIYEMLGEEEDIVNPSNELIKEGQILKLAARNTSAQERYLFLFNNMLLYCVPKFSLVGSKFTVRTRVGIDGMKIVETQNEEYPHTFQVSGKERTLELQASSAQDKEEWIKALQETIDAFHQRHETFRNAIAKDNDIHSEVSTAELGKRAPRWIRDNEVTMCMKCKEPFNALTRRRHHCRACGYVVCWKCSDYKAQLEYDGGKLSKVCKDCYQIISGFTDSEEKKRKGILEIESAEVSGNSVVCSFLQYMEKSKPWQKAWCVIPKQDPLVLYMYGAPQDVRAQATIPLLGYVVDEMPRSADLPHSFKLTQSKSVHSFAADSEELKQKWLKVILLAVTGETPGGPNEHPATLDDHPEPKKKSEC
modifications: left off: GFP, end not stated, kept
[4]
  coprecipitation of endogenous OCRL with Frabin-GFP: weak but specific interaction with endogenous OCRL; also recorded: weak, albeit specific, coprecipitation with OCRL

B2: DDB_G0275301: OCRL-Interacting Bar domain Protein of D. discoideum (protein)
chain: MFKKGLDVLSKTKNAAVSSMTELETESDEVQNAKVALKNMKWSIKLLIQLAKNYFATSDKQVQQGTAFSVILQRFSEKISHTNYIINQTLPLSDSLREVGEGIKNSSTYFQQYTQIFCDKFATNIEALYVGHVKKVATLEKQQEESRIKYNNALNYLKSTQKSGHTGTKLAEKTTEYENAKAYYEQISLNLISATNDMVNYVQREVAVQMKQFVAEQQLMVQECIKMWVIAENKLFNSQSPVNTTSTTSPNTYGDYNNNANTVNLSKLSLDKEEQPPQPYQPPQQHSPPQQTFHQSPPTDFSSQHQQYSFDQSSPQETYQPPQQQQPEGQKSPNPFDDKNPFDN
[3]
  enrichment in GFP-Dd5P4 immunoprecipitates: specifically enriched in precipitates from GFP-Dd5P4-expressing cells versus negative control precipitates, but not in precipitates from GFP-Dd5P4^W620A-expressing cells

B3: DDB_G0280015: PH domain Interacting with OCRL, 741 amino acid protein of D. discoideum (protein)
chain: MESSSMTTNNNNNNSTISPSSSTTSISTSKNNDFLTLHKAYIDEWLMVSFLPILKTTYDGENNFYDISNLNIKNVNQRNIPFSEQLFALDRQFQNLINQWEKLSRSDQQRAAKIESYQQSFYTFIDRIKSTLEKTMVELGGSLEDSNFLAAAISLKEKQSKNKRLTIMARSRISPGGTSSTQYQHQMHLTGPISIVWNEILIIITRKVNEEVVRLQTENINNNIKNINNSEFNITNDIYQFNNNNLTQANKLEINNQRQKLYQQALSNIVPMLFEWRIMMANAQKVISEEKRFKVNPFIPTTVYDHNSSSFISAPILISTTNKTATTLLNNLNNNNIINNNNNNNNNNNNNNNNNNNNNNNNNSSSNSNNNNNSPISNSPSSSSPSPSSPTLTNRPSFINYDNQNNENNINNNNNNENNIGNNNINNNNSNENSDNKFSEEINISSSPPGTSGMTNSTSNLPTIASPTSWTKAVKRPAMSSSGGNIPILNNLGTSLNNNNNNKQIQDNNNNNLNTINANSNGNNNNSSNNVNSENNNIPTGGIIKQGWMKKRGTKNKSWKKRYFILDMKKTLRYYKDNSKIPHGNNSNNSGGGSSSNNNNCNSGNNNNGLNGGSGKGDQVNGNNISLPIGNNPHFHSSSGSGIPTTSPSMSSSSTSLENNDILSSFDHLKYKGSIDLYTSLVVAIKPSTFNVNINNSGSFKEDNNSYFGMDIITPSRTWNFCCESSKSMEDWLIVLKSANK
[3]
  enrichment in GFP-Dd5P4 immunoprecipitates: specifically enriched in precipitates from GFP-Dd5P4-expressing cells versus negative control precipitates, but not in precipitates from GFP-Dd5P4^W620A-expressing cells

B4: GxcU: putative Rho-GEF of D. discoideum (protein)
chain: MDTKNKEILGSTIKAWIGRKRYKTMMVNKTNRDKVAKEILDTEQIYVRNLETIVQFYLKPLRNINPPLLSPKSIQIIFGHIEDLLSLNTELLTSIQDRMTTWYQDKRLGDIFTKMAPYLKVYTEYCGNYDKAVARLKQKSDESRDLQMFLKRVTSENSFGLDLNSLLVTPIQRIPRYKLLLQSLIQLTPVEFSDYPTLAKALENVALVADHINESIREKQNSEKILTIQKRFTGQCPPLLAPLRTFIREGSLTKVCRKDHKKRWFILFSDALVYGNRIDTAVGNPIYKFHRLLPLSNTKIANLDDTKHKNSFQLIHPIKSFTLIADTEQEKSSWMNSFSDAQNFLLRNEGSVARMNKQYRSINILKPKEEETVSTAPVWIPDSEAIQCMECTIKFTTIRRRHHCRRCGNVVCGKCSEQKWTLDQYKKDARVCKTCYNYLSISSSRSNENNVSSSNNLSTPTSTFTATTATATAPFGTLTDGASLADVSSDSEGEDNSSSINDSNPDMPIINGLSSIQIDNTPVILNTVNPSPPLLSQPQPQQPQQPQLQPLQQPLQQPPQPPQPPQTNHKSFIATHTAYNKENSLKSTSPSSSFIETSTSTSASTSTSTSTSTSTSTSTSTSTSTSTSNSTSNSTLTPGPPMLSKSNAGNSSLLDFCKSYIQNSPNVSPAKVEKHKHSSSSSSASNSPMQSRTNLDIPSTTTTSTSKGSISPTQSSESIVLPELKPITHDPLVTSNNSSSTLKVNQPIQHTNSSSKLNVIVSTPQTTQTTENNVNNTNTNTTTTNNNNNNNNNNNNNNNNNNNNNNNNNNNNSDVSSPKPTTKSLPPTPPTKKLPPTPPPKPLPPQPTLPQQPTLPPQPNLPPQPNLPPQPNLPPQPNLPPQPNLPQQPDLSQPPPQQQQQPTLDQAPPRPPKPNQDSRSQSFLCISSTVNSTPPTPPPKRIISTHPANTSFIYQPQQYVSSPNINNVPPPLPPPRIKSQAPIQRD
[3]
  enrichment in GFP-Dd5P4 immunoprecipitates: specifically enriched in precipitates from GFP-Dd5P4-expressing cells versus negative control precipitates, but not in precipitates from GFP-Dd5P4^W620A-expressing cells
